A value given as a limit tells only on which side of the number the result lay.

Usually IC50 stands for the concentration needed to halve the response being measured. High values mean weaker potency in that assay, low ones greater potency in that assay.

The subject of one experiment is NCI-H460. In words: Antiproliferative activity against human H460 cells after 96 hrs by Cell Titre-Glo luminescent assay. It is filed as functional, cell-based. The settings on record: NCI-H460, 96 h.
For a further experiment, the system named is A2780. The experiment can be described thus: Antiproliferative activity against human A2780 cells after 2 days by Alamar Blue assay. It is filed as functional, cell-based. The settings on record: A2780, 48 h. In outline: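 Drug-sensitive human ovarian cancer cell line; samples delivered in 1 μL of 100% DMSO per well rather than 20 μL of 1:1 DMSO–H2O. Otherwise run by a previously reported protocol.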

As to `Oc1ccc2c(c1)-c1nccc3ccnc-2c13`, the IC50 with NCI-H460 is > 10 µM; in the experiment with A2780 it was 12.7 µM.
Regarding `COc1ccc2c(c1)-c1c3c-2nccc3cc[n+]1[O-]`, the half-inhibitory concentration (IC50) was > 10 µM with NCI-H460 and 54.3 µM with A2780.
Turning to `COc1cccc2c1-c1nccc3ccnc(c13)C2=O`, the results for the IC50 in the experiment with NCI-H460 and in the experiment on A2780 were 0.57 µM and 10.3 µM, respectively.
For `[O-][n+]1ccc2ccnc3c2c1-c1ccccc1-3`, the IC50 with NCI-H460 is 1.77 µM; in the experiment with A2780, 3.5 µM.
The matching figures for `COc1ccc2c(c1)-c1nccc3ccnc-2c13`: > 10 µM and 11.1 µM.
The corresponding values for `COc1ccc2c(c1)-c1nccc3cc[n+]([O-])c-2c13` are > 100 µM and 50.3 µM.
The matching figures for `c1ccc2c(c1)-c1nccc3ccnc-2c13` [EUPOLAURIDINE]: > 100 µM and 35.7 µM.
As for `O=C1c2ccccc2-c2nccc3ccnc1c23` [SAMPANGINE], the half-maximal inhibitory concentration (IC50) amounted to 0.58 µM in the experiment with NCI-H460 and 0.6 µM in the experiment on A2780.

The values above are taken from ChEMBL document CHEMBL1799940, “Isolation and synthesis of antiproliferative eupolauridine alkaloids of Ambavia gerrardii from the Madagascar Dry Forest” (J Nat Prod, 2011).
